Activity calls are given as the source filed them. No cut-off for these calls is given here. Peptide text beside a SMILES is read from it. * marks the point of attachment. Carbamoyl(2-ClEt,NO) = O=NN(CCCl)C(=O)*; Boc = CC(C)(C)OC(=O)*; For = O=C*
Legend:
L1210 [1] = assay: Antitumor activity against L1210 Leukemia in mice at a dose of 30 mg/kg was determined.; type: functional, Mus musculus
In short: (§1)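 L1210 leukemia in mice, 10 per group, treated with one ip injection 1 day after tumor transplantation at 0.1 mL/10 g body weight. Dose was dissolved in 0.2 mL DMSO and diluted to 10 mL with 0.9% NaCl. Controls received saline or solvent. %ILS = [(T − C)/C] × 100, using median survival days. Cures were scored on day 60 post-transplant.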

L1210 [2] = assay: Antitumor activity against L1210 Leukemia in mice at a dose of 100 mg/kg was determined.; type: functional, Mus musculus; in short: as §1
L1210 [3] = assay: Antitumor activity against L1210 Leukemia in mice at a dose of 30 mg/kg expressed as percent of increase in life span after day 60s was determined.; type: functional; settings: Mus musculus
In short: (§2)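 L1210 leukemia-bearing mice, 10 per group; controls got saline or solvent. Dose was dissolved in 0.2 mL DMSO, diluted to 10 mL with 0.9% NaCl, and given as one ip injection (0.1 mL/10 g body weight) 1 day after transplantation. %ILS = [(T − C)/C] × 100 from median survival days, treated versus untreated. Cures were counted on day 60 after transplantation.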

L1210 [4] = assay: Antitumor activity against L1210 Leukemia in mice at a dose of 100 mg/kg expressed as percent of increase in life span after day 60s was determined.; type: functional; settings: Mus musculus; in short: as §2
L1210 [5] = assay: Antitumor activity against L1210 Leukemia in mice at a dose of 200 mg/kg expressed as percent of increase in life span after day 60s was determined.; type: functional; settings: Mus musculus; in short: as §2
L1210 [6] = assay: Antitumor activity against L1210 Leukemia in mice at a dose of 200 mg/kg was determined.; type: functional, Mus musculus; in short: as §1
[7] = Antitumor activity against L1210 Leukemia in mice expressed as 50% lethal dose was determined at 200 mg/kg; type: ADME, organism-based; design: dose 200 mg/kg; settings: mouse, in vivo
L1210 [8] = assay: Antitumor activity against L1210 Leukemia in mice at a dose of 130 mg/kg was determined.; type: functional, Mus musculus
[9] = Antitumor activity against L1210 Leukemia in mice expressed as 50% lethal dose was determined at a dose of 130 mg/kg; type: ADME, organism-based; design: dose 130 mg/kg; settings: mouse, in vivo
[10] = Antitumor activity against L1210 Leukemia in mice expressed as 50% lethal dose was determined at a dose of 100 mg/kg; type: ADME, organism-based; design: dose 100 mg/kg; settings: mouse, in vivo
L1210 [11] = assay: Antitumor activity against L1210 Leukemia in mice at a dose of 100 mg/kg expressed as percent of increase in life span after day 60s was determined; no effect; type: functional, organism-based; design: dose 100 mg/kg; settings: Mus musculus; in short: as §2
L1210 [12] = assay: Antitumor activity against L1210 Leukemia in mice at a dose of 30 mg/kg expressed as percent of increase in life span after day 60s was determined; no effect; type: functional, organism-based; design: dose 30 mg/kg; settings: Mus musculus; in short: as §2
L1210 [13] = assay: Antitumor activity against L1210 Leukemia in mice at a dose of 200 mg/kg expressed as percent of increase in life span or the percent of surviving animals on day 60 was determined.; type: functional; settings: Mus musculus, L1210, 1440 h; in short: as §2
L1210 [14] = assay: Antitumor activity against L1210 Leukemia in mice at a dose of 50 mg/kg expressed as percent of increase in life span after day 60s was determined.; type: functional; settings: Mus musculus; in short: as §2
L1210 [15] = assay: Antitumor activity against L1210 Leukemia in mice at a dose of 50 mg/kg was determined.; type: functional, Mus musculus; in short: as §1

| Compound | MED (L1210 [2]) | ILS at 100 mg/kg (L1210 [4]) | MED (L1210 [6]) | LD50 [7] | other results |
| --- | --- | --- | --- | --- | --- |
| CC(C)[C@H](NC(=O)[C@@H]1CCCN1C(=O)[C@H](CCCCNC=O)NC(=O)N(CCCl)N=O)C(N)=O | 0.2 mmol/kg | 110% | 0.4 mmol/kg | 260 mg/kg | MED (L1210 [1]): 0.059 mmol/kg; ILS at 30 mg/kg (L1210 [3]): 70%; ILS at 200 mg/kg (L1210 [5]): 190% |
| CC(C)[C@H](NC(=O)[C@@H]1CCCN1C(=O)[C@H](CCCCN)NC(=O)N(CCCl)N=O)C(N)=O.Cl |  |  |  |  | MED (L1210 [8]): 0.25 mmol/kg; LD50 [9]: 175 mg/kg |
| CC(C)[C@H](NC(=O)[C@@H]1CCCN1C(=O)[C@H](CCCCNC(=O)N(CCCl)N=O)NC(=O)N(CCCl)N=O)C(N)=O | 0.16 mmol/kg | 380% |  |  | LD50 [10]: 250 mg/kg |
| CC(C)[C@H](NC(=O)[C@@H]1CCCN1C(=O)N(CCCl)N=O)C(N)=O | 0.28 mmol/kg |  |  |  | LD50 [10]: 150 mg/kg |
| NC(=O)C1CCCN1C(=O)N(CCCl)N=O (centres undefined) | 0.403 mmol/kg | 420% |  |  | LD50 [10]: 140 mg/kg |
| CC(C)[C@H](NC(=O)[C@@H]1CCCN1C(=O)[C@H](CCCCNOC(=O)C(C)(C)C)NC(=O)[C@@H]1CCCN1C(=O)N(CCCl)N=O)C(N)=O |  |  |  |  | ILS (L1210 [11]): inactive; ILS (L1210 [12]): inactive |
| CC(C)[C@H](NC(=O)[C@@H]1CCCN1C(=O)[C@@H](N)CCCCNC=O)C(N)=O.Cl (H-Lys(For)-Pro-Val-NH2) | 0.24 mmol/kg |  |  |  | ILS (L1210 [11]): inactive |
| CC(C)[C@H](NC(=O)[C@@H]1CCCN1C(=O)[C@H](CCCCNC(=O)OC(C)(C)C)NC(=O)[C@@H]1CCCN1C(=O)N(CCCl)N=O)C(N)=O ({Carbamoyl(2-ClEt,NO)}-PK(Boc)PV-NH2) [listing 1 of 2 here] |  |  |  | 300 mg/kg |  |
| CC(C)[C@H](NC(=O)[C@@H]1CCCN1C(=O)[C@H](CCCCNC(=O)OC(C)(C)C)NC(=O)[C@@H]1CCCN1C(=O)N(CCCl)N=O)C(N)=O ({Carbamoyl(2-ClEt,NO)}-PK(Boc)PV-NH2) [listing 2 of 2 here] | 0.15 mmol/kg |  | 0.3 mmol/kg |  | MED (L1210 [1]): 0.045 mmol/kg; ILS at 200 mg/kg (L1210 [13]): 30% |
| CC(C)[C@H](NC(=O)[C@@H]1CCCN1C(=O)[C@H](CCCCNC(=O)N(CCCl)N=O)NC(=O)[C@@H]1CCCN1C(=O)N(CCCl)N=O)C(N)=O ({Carbamoyl(2-ClEt,NO)}-PK(Carbamoyl(2-ClEt,NO))PV-NH2) | 0.14 mmol/kg |  | 0.28 mmol/kg | 220 mg/kg | MED (L1210 [1]): 0.042 mmol/kg; ILS at 30 mg/kg (L1210 [3]): 100%; ILS at 200 mg/kg (L1210 [5]): 120% |
| CC(C)[C@H](NC(=O)[C@@H]1CCCN1C(=O)[C@H](CCCCNC=O)NC(=O)[C@@H]1CCCN1C(=O)N(CCCl)N=O)C(N)=O ({Carbamoyl(2-ClEt,NO)}-PK(For)PV-NH2) | 0.16 mmol/kg | 80% | 0.32 mmol/kg | 250 mg/kg | ILS at 50 mg/kg (L1210 [14]): 40%; MED (L1210 [15]): 0.083 mmol/kg; ILS at 200 mg/kg (L1210 [5]): 80% |
